Active and inactive are the calls of the source. The rule behind the calls is not given here.
Key:
[1] = species: Homo sapiens; assay: Induction of apoptosis in human GIST5R cells harboring c-KIT 560 to 578 deletion/T670I double mutant assessed as increase in cleaved caspase level after 24 hrs by Western blot analysis; assay type: functional, cell-based
[2] = Antitumor activity against human GIST5R cells xenografted in nude mouse assessed as tumor weight at 25 mg/kg, po administered […] via gavage for 28 days (reference value: 0.59g); assay type: functional
Method in brief: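 Female nu/nu mice (5 weeks old) given subcutaneous right-flank GIST-5R cells in Matrigel. Dosing began at tumors of 200-400 mm3; randomized, 4 mice per group. Daily oral dosing (QD) at 25, 50 or 100 mg/kg in 0.5% methylcellulose/0.4% Tween80, or vehicle alone, for 28 days. Body weight and tumor volume, (W²×L)/2, measured daily; mean±SEM.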

[3] = molecular target: Mast/stem cell growth factor receptor Kit (Homo sapiens, UniProt P10721); assay: Inhibition of wild-type His-tagged c-KIT (unknown origin) expressed in baculovirus infected sf9 cells pre-incubated for 60 mins followed by ATP addition and measured after 1 hr by Z-LYTE assay
Chain of Mast/stem cell growth factor receptor Kit (Homo sapiens, UniProt P10721) (P10721 whole entry): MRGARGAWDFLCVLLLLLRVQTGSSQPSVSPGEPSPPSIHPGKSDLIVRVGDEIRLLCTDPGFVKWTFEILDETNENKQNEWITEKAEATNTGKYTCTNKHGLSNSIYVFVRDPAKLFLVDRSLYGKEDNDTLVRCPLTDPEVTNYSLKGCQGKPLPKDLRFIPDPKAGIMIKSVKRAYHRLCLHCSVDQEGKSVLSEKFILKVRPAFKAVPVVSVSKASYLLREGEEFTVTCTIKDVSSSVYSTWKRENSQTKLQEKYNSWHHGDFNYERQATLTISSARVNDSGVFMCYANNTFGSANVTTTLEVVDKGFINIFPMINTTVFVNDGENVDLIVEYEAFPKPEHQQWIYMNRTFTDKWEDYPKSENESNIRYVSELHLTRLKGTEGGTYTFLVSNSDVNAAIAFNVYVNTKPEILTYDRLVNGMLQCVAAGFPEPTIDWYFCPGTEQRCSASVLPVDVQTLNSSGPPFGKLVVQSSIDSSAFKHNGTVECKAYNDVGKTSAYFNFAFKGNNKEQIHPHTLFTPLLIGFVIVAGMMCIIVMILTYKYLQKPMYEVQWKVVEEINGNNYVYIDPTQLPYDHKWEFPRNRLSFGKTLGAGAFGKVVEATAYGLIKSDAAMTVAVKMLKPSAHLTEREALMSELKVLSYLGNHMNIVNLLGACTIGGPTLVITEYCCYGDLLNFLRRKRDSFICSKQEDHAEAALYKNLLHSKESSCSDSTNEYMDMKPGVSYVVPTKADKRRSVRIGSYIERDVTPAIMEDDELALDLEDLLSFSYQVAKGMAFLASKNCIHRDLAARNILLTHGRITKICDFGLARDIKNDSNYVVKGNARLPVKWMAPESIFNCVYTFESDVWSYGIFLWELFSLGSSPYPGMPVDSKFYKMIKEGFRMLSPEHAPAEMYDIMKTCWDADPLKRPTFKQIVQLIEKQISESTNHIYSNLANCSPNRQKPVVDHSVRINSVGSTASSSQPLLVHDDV

[4] = Cmax in Sprague-Dawley rat at 10 mg/kg, po measured after 5 to 720 mins by LC-tandem mass spectrometry analysis; assay type: ADME, organism-based; parameters: dose 10 mg/kg, route oral; conditions: in vivo
Method in brief: (§1)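 Male Sprague-Dawley rats (190-210 g), fasted 12 h, randomized into two groups: 1 mg/kg i.v. or 10 mg/kg p.o., both formulated in 10% DMSO/90% of 5% glucose water. Blood sampled at 2-720 min (i.v.) or 5-720 min (p.o.). Plasma protein-precipitated with methanol, caffeine internal standard, LC-MS/MS. Noncompartmental analysis; triplicate, ±SD.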

[5] = molecular target: Mast/stem cell growth factor receptor Kit (Homo sapiens, UniProt P10721, T670I); assay: Inhibition of TEL fused wild type c-KIT T670I mutant (unknown origin) transfected in mouse BaF3 cells assessed as reduction in phosphorylation at Y719 residue after 2 hrs by Western blot analysis; assay type: cell-based
Chain of Mast/stem cell growth factor receptor Kit (Homo sapiens, UniProt P10721, T670I) (P10721 26-976 T670I limits assumed): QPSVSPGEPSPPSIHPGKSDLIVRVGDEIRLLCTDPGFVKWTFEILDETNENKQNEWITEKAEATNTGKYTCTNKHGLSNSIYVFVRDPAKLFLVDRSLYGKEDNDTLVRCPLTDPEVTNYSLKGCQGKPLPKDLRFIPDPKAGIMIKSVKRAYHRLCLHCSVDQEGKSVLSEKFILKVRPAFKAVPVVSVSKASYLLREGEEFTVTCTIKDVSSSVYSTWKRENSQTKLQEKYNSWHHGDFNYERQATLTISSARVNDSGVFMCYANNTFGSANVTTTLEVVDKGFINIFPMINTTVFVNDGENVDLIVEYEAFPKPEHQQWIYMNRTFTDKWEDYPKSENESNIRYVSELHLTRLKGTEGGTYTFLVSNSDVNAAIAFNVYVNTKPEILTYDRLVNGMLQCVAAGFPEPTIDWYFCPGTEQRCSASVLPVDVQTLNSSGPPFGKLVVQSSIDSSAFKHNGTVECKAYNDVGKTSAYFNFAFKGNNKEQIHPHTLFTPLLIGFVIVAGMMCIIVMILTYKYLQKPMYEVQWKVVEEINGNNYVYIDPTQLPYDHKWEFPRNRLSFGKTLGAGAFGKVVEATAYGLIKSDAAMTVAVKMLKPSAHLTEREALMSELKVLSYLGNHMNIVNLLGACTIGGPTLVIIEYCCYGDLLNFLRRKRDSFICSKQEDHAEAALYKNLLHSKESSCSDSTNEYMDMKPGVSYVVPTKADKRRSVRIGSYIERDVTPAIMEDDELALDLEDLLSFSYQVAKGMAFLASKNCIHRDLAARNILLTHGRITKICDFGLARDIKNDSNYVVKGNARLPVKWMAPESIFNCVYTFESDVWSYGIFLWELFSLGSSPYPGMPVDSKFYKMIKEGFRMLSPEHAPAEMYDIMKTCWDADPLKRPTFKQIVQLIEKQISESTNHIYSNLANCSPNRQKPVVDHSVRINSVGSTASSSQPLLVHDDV

[6] = molecular target: Serine/threonine-protein kinase pim-3 (Homo sapiens, UniProt Q86V86); assay: Binding affinity to wild-type human partial length PIM3 (G16 to A317 residues) expressed in bacterial expression system assessed as enzyme remaining activity at 1 uM by Kinomescan assay relative to control
Method in brief: (§2)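 KINOMEscan competition binding panel of 468 kinases and mutants, compound at 1 μM; binding reported as percent of control.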

[7] = system: GISTT1; assay: Induction of cell cycle arrest in human GISTT1 cells harboring 560 to 578 deletion/T670I double mutant after 24 hrs; assay type: functional, cell-based
[8] = system: Mast/stem cell growth factor receptor Kit (Homo sapiens), P10721 [V559G]; assay: Inhibition of TEL fused c-KIT V559G mutant (unknown origin) transfected in mouse BAF3 cells assessed as growth inhibition after 72 hrs by CCK8 assay; assay type: cell-based
Chain of Mast/stem cell growth factor receptor Kit (Homo sapiens), P10721 [V559G] (P10721 whole entry V559G, the tested form may be a part): as the sequence (P10721 whole entry) above, with V559G counted along it
Method in brief: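 Tel-c-KIT-transformed BaF3 lines (IL-3 independent) kept in RPMI 1640 with 10% FBS, 2% L-glutamine and pen/strep. Cells at 1.5 to 5 × 10^4 cells/mL mixed with graded compound and incubated 72 h at 37 °C, 5% CO2. Viability by CCK-8 absorbance at 450 nm, normalized to DMSO. GI50 from dose–response fit.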

[9] = Half-life in Sprague-Dawley rat at 1 mg/kg, iv measured after 2 to 720 mins by LC-tandem mass spectrometry analysis; assay type: ADME, organism-based; conditions: in vivo; method in brief: as §1
[10] = system: Mast/stem cell growth factor receptor Kit (Homo sapiens), P10721 [UNDEFINED MUTATION]; assay: Binding affinity to human partial length c-KIT V559D/[…] double mutant (Y545 to D952 residues) expressed in bacterial expression system assessed as enzyme remaining activity at 1 uM by Kinomescan method relative to control
Chain of Mast/stem cell growth factor receptor Kit (Homo sapiens), P10721 [UNDEFINED MUTATION] (P10721 whole entry, looked up, stated change not applied, the tested form may be a part): as the sequence (P10721 whole entry) above
Method in brief: (§3)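 KINOMEscan binding profile (DiscoverX) run at 1 μM against a panel of 468 kinases and mutants. Read-out is percent of control (%Ctrl) remaining bound.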

[11] = molecular target: Serine/threonine-protein kinase 25 (Homo sapiens, UniProt O00506); assay: Binding affinity to wild-type human partial length STK25 (V14 to H295 residues) expressed in bacterial expression system assessed as enzyme remaining activity at 1 uM by Kinomescan assay relative to control; method in brief: as §2
Chain of Serine/threonine-protein kinase 25 (O00506 whole entry, looked up, the tested form may be a part): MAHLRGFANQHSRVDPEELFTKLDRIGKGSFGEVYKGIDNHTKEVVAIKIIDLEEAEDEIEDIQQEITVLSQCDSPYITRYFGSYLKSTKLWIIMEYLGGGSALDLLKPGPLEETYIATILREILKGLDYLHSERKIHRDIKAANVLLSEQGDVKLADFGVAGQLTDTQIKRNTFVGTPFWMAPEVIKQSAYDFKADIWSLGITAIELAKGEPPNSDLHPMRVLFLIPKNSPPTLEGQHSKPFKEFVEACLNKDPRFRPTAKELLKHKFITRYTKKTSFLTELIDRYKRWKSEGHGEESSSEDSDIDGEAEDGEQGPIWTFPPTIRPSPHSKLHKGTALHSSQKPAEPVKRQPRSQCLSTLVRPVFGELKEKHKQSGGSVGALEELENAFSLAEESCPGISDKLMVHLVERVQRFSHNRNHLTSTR

[12] = system: Mast/stem cell growth factor receptor Kit (Homo sapiens), P10721 [UNDEFINED MUTATION]; assay: Inhibition of c-KIT 560 to 578 deletion mutant in human GISTT1 cells assessed as reduction in STAT3 phosphorylation at 0.1 uM to 3 uM after 1 hr by Western blot analysis; assay type: cell-based
Method in brief: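 Serial compound dilutions applied for 1 h to GIST-T1, GIST-T1-T670I (CRISPR/Cas9 T670I knock-in, clone confirmed by Sanger sequencing) or GIST-5R cells in DMEM with 10% FBS. Cells then lysed and phospho-proteins detected by standard Western blotting.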

[13] = Apparent volume of distribution in mouse at 10 mg/kg, po measured after 5 to 720 mins by LC-tandem mass spectrometry analysis; assay type: ADME, organism-based; conditions: in vivo
Method in brief: (§4)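 Mice dosed 1 mg/kg i.v. or 10 mg/kg p.o.; plasma drug levels by LC-MS/MS, parameters by noncompartmental analysis; values not from triplicate testing.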

[14] = AUC (0 to t) in mouse at 10 mg/kg, po measured after 5 to 720 mins by LC-tandem mass spectrometry analysis; assay type: ADME, organism-based; conditions: in vivo; method in brief: as §4
[15] = Antiproliferative activity in mouse BAF3 cells after 72 hrs by CCK8 assay; assay type: cell-based
Method in brief: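 IL-3-independent BaF3 cells carrying tel-c-KIT constructs, grown in RPMI 1640 with 10% FBS. Cells at 1.5-5 × 10^4 cells/mL mixed directly with serial compound dilutions, 72 h at 37 °C, 5% CO2. CCK-8 read-out at 450 nm, normalized to DMSO; GI50 by curve fitting.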

[16] = AUC (0 to infinity) in Sprague-Dawley rat at 1 mg/kg, iv measured after 2 to 720 mins by LC-tandem mass spectrometry analysis; assay type: ADME, organism-based; parameters: dose 1 mg/kg, route intravenous, time infinity; conditions: in vivo; method in brief: as §1
[17] = Tmax in mouse at 10 mg/kg, po measured after 5 to 720 mins by LC-tandem mass spectrometry analysis; assay type: ADME, organism-based; conditions: in vivo
[18] = system: Mast/stem cell growth factor receptor Kit (Homo sapiens), P10721 [V559D]; assay: Binding affinity to human partial length c-KIT V559D mutant (Y545 to D952 residues) expressed in bacterial expression system assessed as enzyme remaining activity at 1 uM by Kinomescan method relative to control; method in brief: as §3
Chain of Mast/stem cell growth factor receptor Kit (Homo sapiens), P10721 [V559D] (P10721 whole entry V559D, the tested form may be a part): as the sequence (P10721 whole entry) above, with V559D counted along it

[19] = Antiproliferative activity against human GIST5R cells harboring c-KIT 560 to 578 deletion/T670I double mutant incubated for 72 hrs by CCK8 assay; assay type: functional
Method in brief: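 Adherent GIST cells seeded at 1.5-5 × 10^4 cells/mL and left overnight at 37 °C, 5% CO2. Medium then replaced with medium holding serial compound dilutions; 72 h incubation. Viability by CCK-8, absorbance at 450 nm, normalized to DMSO control; GI50 from dose-response fit.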

[20] = molecular target: Serine/threonine-protein kinase PAK 2 (Homo sapiens, UniProt Q13177); assay: Binding affinity to wild-type human partial length PAK2 (P151 to R525 residues) expressed in bacterial expression system assessed as enzyme remaining activity at 1 uM by Kinomescan assay relative to control; method in brief: as §2
Chain of Serine/threonine-protein kinase PAK 2 (Q13177 whole entry, the tested form may be a part): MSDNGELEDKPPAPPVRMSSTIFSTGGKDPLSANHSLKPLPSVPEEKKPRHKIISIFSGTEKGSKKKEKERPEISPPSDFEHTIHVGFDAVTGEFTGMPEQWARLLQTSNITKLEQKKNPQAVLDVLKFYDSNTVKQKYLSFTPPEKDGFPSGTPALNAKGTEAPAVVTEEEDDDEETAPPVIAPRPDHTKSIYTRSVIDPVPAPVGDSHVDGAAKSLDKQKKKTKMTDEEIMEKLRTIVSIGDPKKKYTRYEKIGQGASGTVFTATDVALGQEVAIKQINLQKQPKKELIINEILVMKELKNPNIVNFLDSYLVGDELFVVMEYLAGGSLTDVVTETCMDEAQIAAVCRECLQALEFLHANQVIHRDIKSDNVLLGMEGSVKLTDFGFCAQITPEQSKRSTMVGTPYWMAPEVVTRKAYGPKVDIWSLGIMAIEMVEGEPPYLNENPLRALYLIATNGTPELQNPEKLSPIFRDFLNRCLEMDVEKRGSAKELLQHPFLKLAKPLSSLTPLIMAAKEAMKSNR

[21] = MRT (0 to infinity) in mouse at 10 mg/kg, po measured after 5 to 720 mins by LC-tandem mass spectrometry analysis; assay type: ADME, organism-based; conditions: in vivo

In the case of `O=C(CC(=O)Nc1ccc2c(/C=C/c3ccccn3)n[nH]c2c1)Nc1cccc(F)c1`, the Activity [1] is reported as “Dose-dependent effect”, the Activity [2] is reported as 0.33 g and the IC50 [3] is reported as 536 nM. The Cmax [4] was 97.1 ng/mL, the EC50 [5] was 750 nM and the Activity [6] was 0%. The Activity [7] was “Dose-dependent effect”, the GI50 [8] was 26 nM and the half-life [9] was 10.4 h. The Activity [10] was under 1%, the Activity [11] was 0% and the inhibition [12] was “inactive”. It also gave a Vz [13] of 19 L/kg, an AUC(0-t) [14] of 1470 ng·h/mL and a GI50 at 72 h [15] of 3970 nM. It also gave an AUC(0-inf) [16] of 307 ng·h/mL, a Tmax [17] of 0.5 h and an Activity [18] of under 1%. For the same compound, the GI50 [19] was 475 nM, the Activity [20] was 0.1% and the MRT inf [21] was 2.2 h.

Source: ChEMBL document CHEMBL4304743, “Discovery of ( E)- N1-(3-Fluorophenyl)- N3-(3-(2-(pyridin-2-yl)vinyl)-1 H-indazol-6-yl)malonamide (CHMFL-KIT-033) as a Novel c-KIT T670I Mutant Selective Kinase Inhibitor for Gastrointestinal Stromal Tumors (GISTs)” (J Med Chem, 2019)
